Results from article PMC3063522 (Journal of agricultural and food chemistry, 2011).
In brackets after ≈: the same amount, converted by molar mass. Entries after “also recorded” stand apart in the source; their conditions may differ.

What was measured:
[1] = Cytotoxicity; format: cell-based; settings: human, SK-MEL malignant melanoma cells
Outline: (§1)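 Anti-proliferative assay run alongside four human tumour lines (SK-MEL, KB, BT-549, SK-OV-3) and two noncancerous kidney lines (Vero, LLC-PK11). Doxorubicin served as the positive control.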

[2] = Cytotoxicity; format: cell-based; settings: human, KB oral epidermal carcinoma cells
Outline: as §1

[3] = Cytotoxicity; format: cell-based; settings: human, BT-549 breast ductal carcinoma cells
Outline: as §1

[4] = Cytotoxicity; format: cell-based; settings: human, SK-OV-3 ovary carcinoma cells
Outline: as §1

[5] = Cytotoxicity; format: cell-based; settings: African green monkey, Vero kidney fibroblasts
Outline: as §1

[6] = Cytotoxicity; format: cell-based; settings: pig, LLC-PK11 kidney epithelial cells
Outline: as §1

[7] = Cytotoxicity towards HL-60 cells in the antioxidant assay; format: cell-based; settings: human, HL-60 promyelocytic leukemia cells
[8] = Cytotoxicity to RAW 264.7 cells in the iNOS assay; format: cell-based, mouse; settings: mouse, RAW 264.7 macrophages
[9] = system: Phomopsis viticola; assay: Antifungal broth dilution microbioassay, Phomopsis viticola; format: cell-based
Outline: (§2)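 Broth microdilution adapted from the NCCLS M27-A yeast method for conidia-forming filamentous plant-pathogenic fungi. The commercial fungicide captan served as the internal standard in every assay. Means were compared by SAS analysis of variance with Fisher's protected LSD. For P. viticola and P. obscurans, activity was read at 120 and 144 h of incubation.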

[10] = system: mosquito larvae; assay: Mosquito larvae toxicity bioassay; format: in vivo; settings: Figure 4
Outline: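 Larval toxicity bioassay, run in triplicate. Controls were untreated, DMSO-acetone carrier, and permethrin as the positive control.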

[11] = system: Phomopsis obscurans; assay: Antifungal broth dilution microbioassay, Phomopsis obscurans; format: cell-based
Outline: as §2

[12] = system: adult A. aegypti female mosquitoes; assay: Adult mosquito topical toxicity assay; format: in vivo; settings: for Adult mosquito mortality rate ± SD: topical, 3.12 μg per insect, acetone/DMSO control gave 5.8±1.8%
[13] = system: Botrytis cinerea; assay: Antifungal broth dilution microbioassay, Botrytis cinerea; format: cell-based
Outline: as §2

[14] = at the highest concentrations, Figure 2D
[15] = 120 and 144 h (from 120 to 144 h)

| SMILES | IC50 [1] | IC50 [2] | IC50 [3] | IC50 [4] | IC50 [5] | IC50 [6] | IC50 [7] | IC50 [8] | Antifungal activity against P. viticola [9, 14] | Toxicity to mosquito larvae [10] | Antifungal activity against P. viticola ([9]; 144 h of incubation) | Antifungal activity against P. obscurans ([11]; 144 h of incubation) | Adult mosquito mortality rate ± SD [12] | Adult mosquito mortality ([12]; 6.25 μg/mosquito, positive standard) | Growth inhibition of B. cinerea ([13]; 48 h) | Growth inhibition of B. cinerea ([13]; 72 h) | Antifungal activity against P. obscurans [11, 15] | Antifungal activity against P. obscurans ([11]; 120 h) |
| --- | --- | --- | --- | --- | --- | --- | --- | --- | --- | --- | --- | --- | --- | --- | --- | --- | --- | --- |
| COc1cc(O)cc(/C=C/c2ccccc2)c1 [Compound 19] | > 25 µg/mL | > 25 µg/mL | > 25 µg/mL | > 25 µg/mL | > 25 µg/mL | > 25 µg/mL | 18 µg/mL (≈ 79.5 µM) | 12 µg/mL (≈ 53 µM) | appreciable activity | highest activity; also recorded: somewhat greater activity | – | – | – | – | – | – | – | – |
| Oc1ccc(/C=C/c2cccc(O)c2)cc1 [Compound 15, trans-3,4′-dihydroxystilbene] | > 25 µg/mL | > 25 µg/mL | > 25 µg/mL | > 25 µg/mL | 19.5 µg/mL (≈ 91.9 µM) | 12 µg/mL (≈ 56.5 µM) | 4 µg/mL (≈ 18.8 µM) | > 25 µg/mL | – | – | – | – | – | – | – | – | – | – |
| CC1(C)C=Cc2c(O)cc(/C=C/c3ccc(O)cc3)cc2O1 [Compound 10, arahypin-5] | 17.5 µg/mL (≈ 59.5 µM) | > 25 µg/mL | > 25 µg/mL | > 25 µg/mL | > 25 µg/mL | 19.5 µg/mL (≈ 66.2 µM) | 4.5 µg/mL (≈ 15.3 µM) | 16 µg/mL (≈ 54.4 µM) | – | – | more fungicidal | more fungicidal | 5.8±1.8% | – | – | – | – | – |
| COc1cc(/C=C/c2ccccc2)cc(OC)c1 [Compound 18] | > 25 µg/mL | > 25 µg/mL | > 25 µg/mL | > 25 µg/mL | > 25 µg/mL | > 25 µg/mL | > 25 µg/mL | > 25 µg/mL | – | highest activity; also recorded: very low compared to the positive control permethrin | – | – | – | – | – | – | – | – |
| CC1(C)C(C=C(Cl)Cl)C1C(=O)OCc1cccc(Oc2ccccc2)c1 (stereo not shown) [permethrin, reference compound] | – | – | – | – | – | – | – | – | – | – | – | – | – | 100% | – | – | – | – |
| CC(C)=CCC/C(C)=C/Cc1c(O)cc(/C=C/c2ccc(O)cc2O)cc1O [Compound 22, chlorophorin] | > 25 µg/mL | > 25 µg/mL | 20 µg/mL (≈ 52.6 µM) | > 25 µg/mL | 15.5 µg/mL (≈ 40.7 µM) | 14.5 µg/mL (≈ 38.1 µM) | 25 µg/mL (≈ 65.7 µM) | 9 µg/mL (≈ 23.7 µM) | appreciable activity | – | – | – | – | – | very high growth inhibition values | very high growth inhibition values | – | – |
| Oc1cccc(/C=C/c2ccccc2)c1 [Compound 14] | > 25 µg/mL | > 25 µg/mL | > 25 µg/mL | > 25 µg/mL | > 25 µg/mL | > 25 µg/mL | 19 µg/mL (≈ 96.8 µM) | 22 µg/mL (≈ 112 µM) | – | highest activity; also recorded: very low compared to the positive control permethrin | – | – | – | – | – | – | – | – |
| COc1cccc2c1C(=O)c1c(O)c3c(c(O)c1C2=O)C[C@@](O)(C(=O)CO)C[C@@H]3O[C@H]1C[C@H](N)[C@H](O)[C@H](C)O1 [Doxorubicin, reference compound] | 0.8 µg/mL (≈ 1.47 µM) | 1.45 µg/mL (≈ 2.67 µM) | 1.35 µg/mL (≈ 2.48 µM) | 1.3 µg/mL (≈ 2.39 µM) | > 5 µg/mL | 0.9 µg/mL (≈ 1.66 µM) | 0.24 µg/mL (≈ 0.442 µM) | – | – | – | – | – | – | – | – | – | – | – |
| CC(C)/C=C/c1c(O)cc(/C=C/c2ccccc2)cc1O [Compound 6, arahypin-1] | > 25 µg/mL | > 25 µg/mL | > 25 µg/mL | > 25 µg/mL | > 25 µg/mL | > 25 µg/mL | > 31.3 µg/mL | > 25 µg/mL | – | – | more fungicidal | more fungicidal | – | – | – | – | highest levels of inhibition | – |
| C=C1C(=O)O[C@H]2[C@H]1CC/C(C)=C/CC[C@@]1(C)O[C@@H]21 [Parthenolide, reference compound] | – | – | – | – | – | – | – | 13.5 µg/mL (≈ 54.4 µM) | – | – | – | – | – | – | – | – | – | – |
| Oc1ccc(/C=C/c2ccccc2)cc1O [Compound 12] | > 25 µg/mL | > 25 µg/mL | > 25 µg/mL | > 25 µg/mL | > 25 µg/mL | > 25 µg/mL | > 25 µg/mL | > 25 µg/mL | essentially inactive | – | – | – | – | – | minimal activity | no activity | – | – |
| COc1cccc(CCc2ccc(O)cc2)c1 [Compound 17] | > 25 µg/mL | > 25 µg/mL | > 25 µg/mL | > 25 µg/mL | > 25 µg/mL | > 25 µg/mL | 9 µg/mL (≈ 39.4 µM) | > 25 µg/mL | – | – | – | – | – | – | – | – | – | – |
| Oc1cccc(CCc2ccccc2)c1 [Compound 16] | > 25 µg/mL | > 25 µg/mL | > 25 µg/mL | > 25 µg/mL | > 25 µg/mL | > 25 µg/mL | 17 µg/mL (≈ 85.7 µM) | > 25 µg/mL | appreciable activity | highest activity; also recorded: very low compared to the positive control permethrin | statistically higher activity compared to 14 | – | – | – | – | – | – | – |
| CC(C)/C=C/c1c(O)cc(/C=C/c2ccc(O)c(O)c2)cc1O [Compound 1, arachidin-1] | 15 µg/mL (≈ 48 µM) | 4.8 µg/mL (≈ 15.4 µM) | 4.8 µg/mL (≈ 15.4 µM) | 14.5 µg/mL (≈ 46.4 µM) | 12 µg/mL (≈ 38.4 µM) | 2.8 µg/mL (≈ 8.96 µM) | 5.2 µg/mL (≈ 16.6 µM) | 8.3 µg/mL (≈ 26.6 µM) | – | – | – | – | marginally active | – | – | – | did not exhibit any activity | – |
| CC(C)/C=C/c1c(O)cc(/C=C/C2=CC(=O)OC2CC(=O)O)cc1O (stereo not shown) [Compound 4, SB-1] | > 25 µg/mL | > 25 µg/mL | > 25 µg/mL | > 25 µg/mL | > 25 µg/mL | > 25 µg/mL | > 25 µg/mL | > 25 µg/mL | – | – | – | – | – | – | – | – | did not exhibit any activity | – |
| CC(C)(O)C(O)Cc1cc(/C=C/c2cc(O)cc(O)c2)ccc1O (stereo not shown) [Compound 7, arahypin-2] | > 25 µg/mL | > 25 µg/mL | > 25 µg/mL | > 25 µg/mL | > 25 µg/mL | > 25 µg/mL | > 25 µg/mL | > 25 µg/mL | – | – | – | extremely low | marginally active | – | – | – | highest levels of inhibition | very high |
| COc1cccc(/C=C/c2ccc(O)cc2)c1 [Compound 13] | > 25 µg/mL | > 25 µg/mL | > 25 µg/mL | > 25 µg/mL | > 25 µg/mL | > 25 µg/mL | 4 µg/mL (≈ 17.7 µM) | 19.5 µg/mL (≈ 86.2 µM) | appreciable activity | highest activity; also recorded: very low compared to the positive control permethrin | – | – | – | – | – | – | – | – |
| CC(C)(O)C(O)Cc1c(O)cc(/C=C/c2ccc(O)cc2)cc1O (stereo not shown) [Compound 8, arahypin-3] | > 25 µg/mL | > 25 µg/mL | > 25 µg/mL | > 25 µg/mL | > 25 µg/mL | > 25 µg/mL | > 25 µg/mL | > 25 µg/mL | – | – | – | – | marginally active | – | – | – | – | – |
| CC(C)=CCc1c(O)cc(/C=C/c2ccccc2)cc1O [Compound 5, chiricanine A] | 20 µg/mL (≈ 71.3 µM) | > 25 µg/mL | > 25 µg/mL | > 25 µg/mL | > 25 µg/mL | 19.5 µg/mL (≈ 69.6 µM) | 19 µg/mL (≈ 67.8 µM) | 13 µg/mL (≈ 46.4 µM) | – | significantly lower toxicity | more fungicidal | more fungicidal; also recorded: very high | 6.7±5.8% | – | – | – | highest levels of inhibition | – |
| CC(C)(O)C(O)Cc1c(O)cc(/C=C/c2ccccc2)cc1O (stereo not shown) [Compound 9, arahypin-4] | > 25 µg/mL | > 25 µg/mL | > 25 µg/mL | > 25 µg/mL | > 25 µg/mL | > 25 µg/mL | > 31.3 µg/mL | > 25 µg/mL | – | – | – | – | 10±0.0% | – | – | – | – | – |
| COc1ccc(/C=C/c2cc(O)cc(O[C@@H]3O[C@H](CO)[C@@H](O)[C@H](O)[C@H]3O)c2)cc1O [Compound 23, rhapontin, reference compound] | > 25 µg/mL | > 25 µg/mL | > 25 µg/mL | > 25 µg/mL | > 25 µg/mL | > 25 µg/mL | 20 µg/mL (≈ 47.6 µM) | > 25 µg/mL | – | significantly lower toxicity | – | – | – | – | – | very high growth inhibition values | – | – |
| Oc1cc(O)cc(/C=C/c2ccccc2)c1 [Compound 11, pinosylvin] | 12.5 µg/mL (≈ 58.9 µM) | 13.8 µg/mL (≈ 65 µM) | 13 µg/mL (≈ 61.2 µM) | 17 µg/mL (≈ 80.1 µM) | 13 µg/mL (≈ 61.2 µM) | 10.5 µg/mL (≈ 49.5 µM) | 18 µg/mL (≈ 84.8 µM) | 10.5 µg/mL (≈ 49.5 µM) | essentially inactive | significantly lower toxicity | – | – | – | – | minimal activity | no activity | – | – |
